In brackets after ≈: the same amount, converted by molar mass.
Columns and labels:
[1] = tested on: H. pylori OX.67; experiment: Broth dilution bioassay MIC/MBC, OX.67; format: cell-based, Helicobacter pylori; conditions: Helicobacter pylori; for MIC: OX.67, 48 h, H. pylori OX.67, broth dilution, 48 h; for MBC: OX.67, 72 h
[2] = molecular target: H. pylori ATCC 43504 urease (Helicobacter pylori, UniProt P69996); experiment: Urease inhibition, salicylate-hypochlorite method; format: biochemical; conditions: for slope ± SE: slope of dose-response curve of percentage of urease inhibition
In short: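 Crude H. pylori ATCC 43504 urease, 0.25 μg (0.04 U), in EDTA–sodium phosphate buffer pH 7.3, was preincubated with test compound at 37 °C for 90 min at 50 rpm. Urea solution (10 mM, as added) was then incubated for 30 min. Ammonia was measured by the salicylate–nitroprusside/alkaline hypochlorite method at 625 nm. Thiourea was the reference inhibitor. IC50 is molar. Triplicates, three independent experiments.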

[3] = Sulforhodamine cytotoxicity assay, Jurkat; format: cell-based; conditions: human, Jurkat cells
In short: (§1)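 Cells were grown in EMEM with 10% FBS, 2 mM L-glutamine, 20 mM HEPES and antibiotics at 37 °C, 5% CO2. Passages were 4–20 for HeLa, MCF7 and Jurkat, and 2–5 for fibroblasts. Seeding per well for 24 h: HeLa 5×10^3, MCF7 and fibroblast 10^4, Jurkat 5×10^4. Test compound (0–200 mg/L, in DMSO) was added for 48 h. Cells were fixed with cold TCA, stained with 0.2% SRB, solubilised in 10 mM Tris and read at 492 nm. Camptothecin was the positive control. Triplicates, three independent experiments.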

[4] = tested on: H. pylori ATCC 43504; experiment: Time-killing assay; format: cell-based, Helicobacter pylori
In short: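 H. pylori ATCC 43504 in 10% NBS-supplemented Brucella broth in 96-well plates, by broth microdilution. Inoculum suspension 5×10^6 CFU/mL; DMSO final ≤2.5%. Test compound was used at concentrations from MIC to MBC, alongside an untreated control. Viability was counted by plate colony count at 0, 6, 12, 18, 24, 36 and 48 h.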

[5] = tested on: H. pylori OX.22; experiment: Broth dilution bioassay MIC/MBC, OX.22; format: cell-based; conditions: Helicobacter pylori; for MIC: OX.22, 48 h; for MBC: OX.22, 72 h
[6] = Sulforhodamine cytotoxicity assay, MCF7; format: cell-based; conditions: human, MCF7 cells
In short: as §1

[7] = tested on: H. pylori ATCC 43504 biofilm formation; experiment: Biofilm formation inhibitory assay; format: cell-based, Helicobacter pylori; conditions: 48 h
[8] = tested on: H. pylori OX.63; experiment: Broth dilution bioassay MIC/MBC, OX.63; format: cell-based, Helicobacter pylori; conditions: Helicobacter pylori; for MIC: OX.63, 48 h, H. pylori OX.63, broth dilution, 48 h; for MBC: OX.63, 72 h
[9] = tested on: H. pylori ATCC 43504; experiment: Effect on morphology; format: cell-based, Helicobacter pylori
[10] = tested on: H. pylori ATCC 43504; experiment: Broth dilution bioassay MIC/MBC, ATCC 43504; format: cell-based; conditions: Helicobacter pylori; for MIC: ATCC43504, 48 h; for MBC: ATCC43504, 72 h
[11] = tested on: H. pylori OX.83; experiment: Broth dilution bioassay MIC/MBC, OX.83; format: cell-based, Helicobacter pylori; conditions: Helicobacter pylori; for MIC: OX.83, 48 h, H. pylori OX.83, broth dilution, 48 h; for MBC: OX.83, 72 h
[12] = tested on: H. pylori OX.64; experiment: Broth dilution bioassay MIC/MBC, OX.64; format: cell-based, Helicobacter pylori; conditions: Helicobacter pylori; for MIC: OX.64, 48 h, H. pylori OX.64, broth dilution, 48 h; for MBC: OX.64, 72 h
[13] = Sulforhodamine cytotoxicity assay, HeLa; format: cell-based; conditions: human, HeLa cells
In short: as §1

[14] = tested on: test strains of H. pylori; experiment: Broth dilution bioassay MIC/MBC, text summary over test strains; format: cell-based; conditions: Helicobacter pylori, ATCC51932
[15] = tested on: H. pylori ATCC 51932; experiment: Broth dilution bioassay MIC/MBC, ATCC 51932; format: cell-based; conditions: Helicobacter pylori; for MIC: ATCC51932, 48 h; for MBC: ATCC51932, 72 h
[16] = Sulforhodamine cytotoxicity assay, fibroblast; format: cell-based; conditions: human, fibroblast cells derived from human foreskins
In short: as §1

[17] = Sulforhodamine cytotoxicity assay, text summary over four cell lines; format: cell-based; conditions: human
In short: as §1

H. pylori ATCC 43504 urease, sequence (P69996 whole entry): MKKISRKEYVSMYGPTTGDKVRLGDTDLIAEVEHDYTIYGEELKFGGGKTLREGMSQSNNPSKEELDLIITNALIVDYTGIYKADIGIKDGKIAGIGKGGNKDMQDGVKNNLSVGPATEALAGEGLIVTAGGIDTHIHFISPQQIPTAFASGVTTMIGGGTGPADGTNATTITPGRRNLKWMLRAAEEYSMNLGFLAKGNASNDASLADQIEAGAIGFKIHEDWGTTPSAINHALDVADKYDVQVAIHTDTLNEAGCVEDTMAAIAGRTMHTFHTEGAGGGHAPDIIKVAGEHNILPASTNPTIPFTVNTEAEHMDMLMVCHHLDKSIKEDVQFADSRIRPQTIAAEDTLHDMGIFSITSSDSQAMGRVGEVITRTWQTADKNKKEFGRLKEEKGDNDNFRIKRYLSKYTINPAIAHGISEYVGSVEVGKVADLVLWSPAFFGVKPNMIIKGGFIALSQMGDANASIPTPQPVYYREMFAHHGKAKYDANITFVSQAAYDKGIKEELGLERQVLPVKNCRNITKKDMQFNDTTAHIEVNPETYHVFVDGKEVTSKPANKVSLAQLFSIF
H. pylori ATCC 43504 urease, sequence (P14916 whole entry partner): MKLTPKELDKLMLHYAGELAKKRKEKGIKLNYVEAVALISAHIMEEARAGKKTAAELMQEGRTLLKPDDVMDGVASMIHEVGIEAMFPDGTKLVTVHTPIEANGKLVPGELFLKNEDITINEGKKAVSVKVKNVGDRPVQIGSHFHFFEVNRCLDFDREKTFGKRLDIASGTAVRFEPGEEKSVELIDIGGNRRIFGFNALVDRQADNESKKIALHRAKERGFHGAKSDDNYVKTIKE

SMILES: O=C1C[C@@H](c2ccc(O)cc2)Oc2cc(O)cc(O)c21 [NRG, naringenin]
- MIC [1]: 100 µg/mL (≈ 367 µM)
- MBC [1]: 1000 µg/mL (≈ 3670 µM)
- IC50 [2]: 575 µM
- slope ± SE [2]: 1.38 ± 0.045
- CC50 at 48 h [3]: 46.6 µg/mL (≈ 171 µM)
- reduction of viability ([4]; at the MIC, 48 h): ~1 log10
- reduction of viability ([4]; five times the MIC, 24 h): ~2.5 log10
- reduction of viability ([4]; five times the MIC, 36 h): ~4 log10
- MIC [5]: 100 µg/mL (≈ 367 µM)
- MBC [5]: 1000 µg/mL (≈ 3670 µM)
- CC50 at 48 h [6]: 93.7 µg/mL (≈ 344 µM)
- reduction of biofilm formation ([7]; 1/2 × MIC (NRG 50 mg/L, MCT 75 mg/L)): 85.9%
- reduction of biofilm formation ([7]; 1/4 × MIC (NRG 25 mg/L)): 52.7%
- MIC [8]: 100 µg/mL (≈ 367 µM)
- MBC [8]: 1000 µg/mL (≈ 3670 µM)
- conversion to the coccoid form ([9]; 500 mg/L): 16.5%
- conversion to the coccoid form ([9]; 1000 mg/L): 95%
- MIC [10]: 100 µg/mL (≈ 367 µM)
- MBC [10]: 1000 µg/mL (≈ 3670 µM)
- MIC [11]: 100 µg/mL (≈ 367 µM)
- MBC [11]: 1000 µg/mL (≈ 3670 µM)
- MIC [12]: 100 µg/mL (≈ 367 µM)
- MBC [12]: 1000 µg/mL (≈ 3670 µM)
- CC50 at 48 h [13]: 65.2 µg/mL (≈ 239 µM)
- MIC [14]: 100 µg/mL (≈ 367 µM)
- MIC [15]: 100 µg/mL (≈ 367 µM)
- MBC [15]: 1000 µg/mL (≈ 3670 µM)
- CC50 at 48 h [16]: 133 µg/mL (≈ 490 µM)
- CC50 at 48 h [17]: 46.6 to 133 µg/mL (≈ 171 to 490 µM)

SMILES: O=C(O)c1ccc(O)c(O)c1 [PCA, protocatechuic acid]
- MIC [1]: 250 µg/mL (≈ 1620 µM)
- MBC [1]: 1500 µg/mL (≈ 9730 µM)
- IC50 [2]: 486 µM
- slope ± SE [2]: 2.00 ± 0.075
- CC50 at 48 h [3]: > 200 µg/mL
- reduction of viability ([4]; at the MIC, 36 h): ~2 log10
- reduction of viability ([4]; four times the MIC, 48 h): ~6 log10
- MIC [5]: 250 µg/mL (≈ 1620 µM)
- MBC [5]: 1500 µg/mL (≈ 9730 µM)
- CC50 at 48 h [6]: > 200 µg/mL
- antibiofilm activity ([7]; at test concentrations (sub-MICs)): did not show antibiofilm activity
- MIC [8]: 250 µg/mL (≈ 1620 µM)
- MBC [8]: 1500 µg/mL (≈ 9730 µM)
- conversion to the coccoid form ([9]; 500 mg/L): not significantly different from that in the control group
- conversion to the coccoid form ([9]; 1000 mg/L): 12%
- MIC [10]: 250 µg/mL (≈ 1620 µM)
- MBC [10]: 1500 µg/mL (≈ 9730 µM)
- MIC [11]: 250 µg/mL (≈ 1620 µM)
- MBC [11]: 1500 µg/mL (≈ 9730 µM)
- MIC [12]: 250 µg/mL (≈ 1620 µM)
- MBC [12]: 1500 µg/mL (≈ 9730 µM)
- CC50 at 48 h [13]: > 200 µg/mL
- MIC [14]: 250 µg/mL (≈ 1620 µM)
- MIC [15]: 250 µg/mL (≈ 1620 µM)
- MBC [15]: 1500 µg/mL (≈ 9730 µM)
- CC50 at 48 h [16]: > 200 µg/mL
- CC50 at 48 h [17]: > 200 µg/mL

Source: PMC7439261 (ACS Omega, 2020)
